Source: ChEMBL document CHEMBL3763156, “Imidazole-based pinanamine derivatives: Discovery of dual inhibitors of the wild-type and drug-resistant mutant of the influenza A virus” (Eur J Med Chem, 2016)

Columns and labels:
[1] = test system: Influenza A virus; assay: Antiviral activity against amantadine-sensitive Influenza A virus A/HK/68 (H3N2) expressing wild type M2 ion channel infected in MDCK cells assessed as protection against virus induced cytopathic effect after 48 hrs by microscopic analysis; assay type: functional, organism-based, Influenza A virus (A/Hong Kong/1/1968(H3N2))
Procedure, shortened: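 MDCK cells were grown 24 h to a confluent monolayer and rinsed twice. They were infected with 100 TCID50 virus for 2 h at 37 °C in 5% CO2, and the inoculum was removed. Serial two-fold compound dilutions in DMEM with 1.5 µg/mL trypsin were added for 48 h at 34 °C in 5% CO2. CPE percentage was scored microscopically. IC50 came from non-linear regression, as the mean of 2–3 determinations.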

[2] = Cytotoxicity against MDCK cells assessed as cell viability after 48 hrs by MTT assay; assay type: cell-based, Canis lupus familiaris; conditions: dog
Procedure, shortened: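 Uninfected MDCK cells were exposed to various compound concentrations for 48 h. MTT was added from a 5 mg/mL stock for 4 h at 37 °C, stopped with DMSO, and read at 490 nm. CC50 was calculated by the Reed–Muench method, as the mean of 2–3 determinations.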

[3] = target: Matrix protein 2 (Influenza A virus (A/Udorn/307/1972(H3N2))) (UniProt P0DOF8); assay: Inhibition of Influenza A virus wild type M2 ion channel expressed in 293Trex cells at 100 uM after 2 mins by patch clamp assay; assay type: cell-based
[4] = test system: Influenza A virus; assay: Antiviral activity against amantadine-sensitive Influenza A virus A/HK/68 (H3N2) expressing wild type M2 ion channel infected in MDCK cells assessed as cell viability after 48 hrs by MTT assay; assay type: functional, organism-based, Influenza A virus (A/Hong Kong/1/1968(H3N2))
Procedure, shortened: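 Infected MDCK cells were given compound for 48 h, and the CPE-based result was confirmed by MTT viability. MTT was added from a 5 mg/mL stock for 4 h at 37 °C, stopped with DMSO, and read as absorbance at 490 nm. The 50% effective concentration was calculated by the Reed–Muench method, as the mean of 2–3 determinations.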

[5] = target: Matrix protein 2 (Influenza A virus (A/Udorn/307/1972(H3N2))) (UniProt P0DOF8); assay: Inhibition of Influenza A virus wild type M2 ion channel expressed in Xenopus oocytes at 100 uM after 2 mins by two-electrode voltage clamp assay; assay type: cell-based
Procedure, shortened: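 A/M2 channel (S31N for line 7, wild type for line 9) was expressed in Xenopus oocytes and recorded by two-electrode voltage clamp. Compound was applied at 100 µM, and the percentage inhibition of channel current was taken after 2 min. Values are mean ± SD.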

[6] = Influenza A virus, MDCK, 48 h, read-out: IC50

Cc1nc[nH]c1CN[C@@H]1C[C@@H]2C[C@H]([C@H]1C)C2(C)C
IC50 [1, 6]: 3.2 µM | CC50 at 48 h [2]: 252 µM | inhibition [3]: 95.8%

C[C@@H]1[C@H]2C[C@@H](C[C@H]1NCc1cnc(C3CCCC3)[nH]1)C2(C)C
IC50 ([1]; mdck): Not Active | CC50 at 48 h [2]: 37.2 µM

CCCc1nc(-c2ccccc2)[nH]c1CN[C@@H]1C[C@@H]2C[C@H]([C@H]1C)C2(C)C
IC50 [1, 6]: 13.5 µM | CC50 at 48 h [2]: 143 µM | IC50 [4]: 15.2 µM

CCCCc1ncc(CN[C@@H]2C[C@@H]3C[C@H]([C@H]2C)C3(C)C)[nH]1
IC50 ([1]; mdck): Not Active | CC50 at 48 h [2]: 70.4 µM

C[C@@H]1[C@H]2C[C@@H](C[C@H]1NCc1[nH]cnc1-c1ccccc1)C2(C)C
IC50 ([1]; mdck): Not Active | CC50 at 48 h [2]: 39.7 µM

CCc1ncc(CN[C@@H]2C[C@@H]3C[C@H]([C@H]2C)C3(C)C)[nH]1
IC50 ([1]; mdck): Not Active | CC50 at 48 h [2]: 137 µM

C[C@@H]1[C@H]2C[C@@H](C[C@H]1NCc1cnc(-c3ccccc3)[nH]1)C2(C)C
IC50 [1, 6]: 7.6 µM | CC50 at 48 h [2]: 79.9 µM | IC50 [4]: 10.7 µM

C[C@@H]1[C@H]2C[C@@H](C[C@H]1NCc1cnc(C3CCCCC3)[nH]1)C2(C)C
IC50 ([1]; mdck): Not Active | CC50 at 48 h [2]: 33.5 µM

Cc1ncc(CN[C@@H]2C[C@@H]3C[C@H]([C@H]2C)C3(C)C)[nH]1
IC50 ([1]; mdck): Not Active | CC50 at 48 h [2]: 202 µM

CCc1nc(C)c(CN[C@@H]2C[C@@H]3C[C@H]([C@H]2C)C3(C)C)[nH]1
IC50 [1, 6]: 4.1 µM | CC50 at 48 h [2]: 136 µM | inhibition [5]: 91.7% | IC50 [4]: 4.5 µM

Cc1nc(C2CC2)[nH]c1CN[C@@H]1C[C@@H]2C[C@H]([C@H]1C)C2(C)C
IC50 [1, 6]: 15.3 µM | CC50 at 48 h [2]: 74.9 µM | IC50 [4]: 21.2 µM

Cc1nc(C(C)C)[nH]c1CN[C@@H]1C[C@@H]2C[C@H]([C@H]1C)C2(C)C
IC50 ([1]; mdck): Not Active | CC50 at 48 h [2]: 73.1 µM

CCCc1nc(C(C)C)[nH]c1CN[C@@H]1C[C@@H]2C[C@H]([C@H]1C)C2(C)C
IC50 [1, 6]: 10.2 µM | CC50 at 48 h [2]: 156 µM | IC50 [4]: 13.5 µM

CCCc1nc[nH]c1CN[C@@H]1C[C@@H]2C[C@H]([C@H]1C)C2(C)C
IC50 [1, 6]: 2.5 µM | CC50 at 48 h [2]: 200 µM | inhibition [5]: 97.9% | IC50 [4]: 3.3 µM

CCCc1nc(C2CC2)[nH]c1CN[C@@H]1C[C@@H]2C[C@H]([C@H]1C)C2(C)C
IC50 [1, 6]: 6.9 µM | CC50 at 48 h [2]: 112 µM | IC50 [4]: 10.8 µM

C[C@@H]1[C@H]2C[C@@H](C[C@H]1NCc1cnc(C(C)(C)C)[nH]1)C2(C)C
IC50 [1, 6]: 8.8 µM | CC50 at 48 h [2]: 107 µM | IC50 [4]: 12.4 µM

CC(C)c1ncc(CN[C@@H]2C[C@@H]3C[C@H]([C@H]2C)C3(C)C)[nH]1
IC50 ([1]; mdck): Not Active | CC50 at 48 h [2]: 114 µM

C[C@@H]1[C@H]2C[C@@H](C[C@H]1NCc1cncn1C)C2(C)C
IC50 [1, 6]: 12 µM

CC(C)Cc1ncc(CN[C@@H]2C[C@@H]3C[C@H]([C@H]2C)C3(C)C)[nH]1
IC50 [1, 6]: 8.7 µM | CC50 at 48 h [2]: 74.8 µM | IC50 [4]: 15.2 µM

C[C@@H]1[C@H]2C[C@@H](C[C@H]1NCc1cnc(C3CC3)[nH]1)C2(C)C
IC50 ([1]; mdck): Not Active | CC50 at 48 h [2]: 94.5 µM

CCc1nc[nH]c1CN[C@@H]1C[C@@H]2C[C@H]([C@H]1C)C2(C)C
IC50 [1, 6]: 5.8 µM | CC50 at 48 h [2]: 180 µM | IC50 [4]: 6.7 µM

C[C@@H]1[C@H]2C[C@@H](C[C@H]1NCc1[nH]cnc1C(C)(C)C)C2(C)C
IC50 [1, 6]: 8.3 µM | CC50 at 48 h [2]: 72.3 µM | IC50 [4]: 12.9 µM

C[C@@H]1[C@H]2C[C@@H](C[C@H]1NCc1[nH]cnc1C1CC1)C2(C)C
IC50 [1, 6]: 3.4 µM | CC50 at 48 h [2]: 162 µM | IC50 [4]: 3.8 µM

C[C@@H]1[C@H]2C[C@@H](C[C@H]1NCc1cnc(-c3cccs3)[nH]1)C2(C)C
IC50 ([1]; mdck): Not Active | CC50 at 48 h [2]: 75.6 µM
